From ChEMBL document CHEMBL1131263, “Substituted tetrahydropyrrolo[2,1-b]oxazol-5(6H)-ones and tetrahydropyrrolo[2,1-b]thiazol-5(6H)-ones as hypoglycemic agents” (1998)

What was measured:
Mus musculus [1] = test: In vivo lowering of blood glucose levels in diabetic obese ob/ob mice by measuring postprandial blood glucose level on day 3 after 8 hours at 300 uM/kg oral dose; format: functional
Summary of the method: (§1)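 Adult male C57BL ob/ob mice, fed, grouped (6/group) and matched for blood glucose on day 0; mice under 150 mg/dL excluded. Oral dosing in the morning on days 1-3, vehicle 0.5% CMC with 0.2% Tween-80. Significance versus vehicle.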

Mus musculus [2] = test: In vivo lowering of blood glucose levels in diabetic obese ob/ob mice, measuring postprandial blood glucose level on day1 after 2 hours at 300 uM/kg oral dose; format: functional; summary of the method: as §1
[3] = lowest concentration at which glucose utilized was greater than or equal to 140% of control value tested in a glucose utilization L6 myocyte in vitro assay; format: functional, Rattus norvegicus
Summary of the method: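 Differentiated rat L6 myotubes (day 11 or 13 after plating) exposed 20 h to compound in serum-free DMEM with 15 mM glucose and 1% final DMSO. Tested in quadruplicate at 3, 10, 30, 100, 300 µM. Glucose left in the medium read by glucose oxidase. Value is the lowest concentration giving at least 40% more utilization than control.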

Mus musculus [4] = test: In vivo lowering of blood glucose levels in diabetic obese ob/ob mice by measuring postprandial blood glucose level on day1 after 4 hours at 300 uM/kg oral dose; format: functional; summary of the method: as §1
Mus musculus [5] = test: In vivo lowering of blood glucose levels in diabetic obese ob/ob mice, measuring postprandial blood glucose level on day 3 after 2 hours at 300 uM/kg oral dose; format: functional; summary of the method: as §1
Mus musculus [6] = test: In vivo lowering of blood glucose levels in diabetic obese ob/ob mice by measuring postprandial blood glucose level on day 3 after 4 hours at 300 uM/kg oral dose; format: functional; summary of the method: as §1

## CC(C)C(=O)N1C[C@H](COc2ccc(Cl)cc2)O[C@@H]1c1ccc(Cl)c(Cl)c1
Mus musculus [1]
  Efficacy: 6%
Mus musculus [2]
  Efficacy: 32%
[3]
  Lowest effective concentration for glucose utilization ≥140% of control: 30 µM
Mus musculus [4]
  Efficacy: 21%
Mus musculus [5]
  Efficacy: 20%
Mus musculus [6]
  Efficacy: 24%

## COc1ccc([C@]23CCC(=O)N2C[C@@H](COc2ccc(Cl)cc2)O3)cc1
Mus musculus [1]
  Efficacy: 12%
Mus musculus [2]
  Efficacy: -12%
[3]
  Lowest effective concentration for glucose utilization ≥140% of control: 30 µM
Mus musculus [4]
  Efficacy: 3%
Mus musculus [5]
  Efficacy: -5%
Mus musculus [6]
  Efficacy: -27%

## COc1ccc(OC[C@@H]2CN3C(=O)CC[C@]3(c3ccc(Cl)cc3)O2)cc1
Mus musculus [1]
  Efficacy: -28%
Mus musculus [2]
  Efficacy: -17%
[3]
  Lowest effective concentration for glucose utilization ≥140% of control: 100 µM
Mus musculus [4]
  Efficacy: -20%
Mus musculus [5]
  Efficacy: -19%
Mus musculus [6]
  Efficacy: -8%

## OCc1cc(-c2ccc(Oc3ccccc3)cc2)no1
Mus musculus [1]
  Efficacy: 24%
Mus musculus [2]
  Efficacy: 14%
[3]
  Lowest effective concentration for glucose utilization ≥140% of control: 30 µM
Mus musculus [4]
  Efficacy: 15%
Mus musculus [5]
  Efficacy: 56%
Mus musculus [6]
  Efficacy: 14%

## O=C1CC[C@]2(c3ccc(Cl)cc3)SCCN12
Mus musculus [1]
  Efficacy: 68%
Mus musculus [2]
  Efficacy: 16%
[3]
  Lowest effective concentration for glucose utilization ≥140% of control: 300 µM
Mus musculus [4]
  Efficacy: 2%
Mus musculus [5]
  Efficacy: 57%
Mus musculus [6]
  Efficacy: 64%

## O=C1CC[C@]2(c3ccc(F)cc3)O[C@H](COc3ccc(Cl)cc3)CN12
Mus musculus [1]
  Efficacy: 38%
Mus musculus [2]
  Efficacy: -2%
[3]
  Lowest effective concentration for glucose utilization ≥140% of control: 30 µM
Mus musculus [4]
  Efficacy: 19%
Mus musculus [5]
  Efficacy: 67%
Mus musculus [6]
  Efficacy: 60%

## O=C1CCC[C@]2(c3ccc(Oc4ccccc4)cc3)OCCN12
Mus musculus [1]
  Efficacy: 3%
Mus musculus [2]
  Efficacy: 25%
[3]
  Lowest effective concentration for glucose utilization ≥140% of control: 30 µM
Mus musculus [4]
  Efficacy: 29%
Mus musculus [5]
  Efficacy: 45%
Mus musculus [6]
  Efficacy: 50%

## OCc1cc(-c2ccc(Cl)cc2)no1
Mus musculus [1]
  Efficacy: 34%
Mus musculus [2]
  Efficacy: -3%
[3]
  Lowest effective concentration for glucose utilization ≥140% of control: 100 µM
Mus musculus [4]
  Efficacy: -1%
Mus musculus [5]
  Efficacy: 61%
Mus musculus [6]
  Efficacy: 53%

## O=C1CCC[C@]2(c3ccccc3)O[C@H](COc3ccc(Cl)cc3)CN12
Mus musculus [1]
  Efficacy: 54%
Mus musculus [2]
  Efficacy: 42%
[3]
  Lowest effective concentration for glucose utilization ≥140% of control: 30 µM
Mus musculus [4]
  Efficacy: 29%
Mus musculus [5]
  Efficacy: 10%
Mus musculus [6]
  Efficacy: 50%

## O=C1CC[C@]2(c3ccc(Cl)c(C(F)(F)F)c3)O[C@@H](COc3ccc(Cl)cc3)CN12
[3]
  Lowest effective concentration for glucose utilization ≥140% of control: 300 µM

## O=C1CC[C@]2(c3ccc(Cl)c(Cl)c3)O[C@H](CSc3ccc(Cl)cc3)CN12
[3]
  Lowest effective concentration for glucose utilization ≥140% of control: 100 µM

## CNC(=O)N1CCS[C@@H]1c1ccc(Cl)cc1
[3]
  Lowest effective concentration for glucose utilization ≥140% of control: 300 µM

## O=C1CC[C@]2(c3ccc(F)cc3)O[C@@H](COc3ccc(Cl)cc3)CN12
[3]
  Lowest effective concentration for glucose utilization ≥140% of control: >300 µM

## O=C1CC[C@]2(c3ccc(Cl)cc3)S[C@H](COc3ccc(Cl)cc3)CN12
Mus musculus [1]
  Efficacy: 11%
Mus musculus [2]
  Efficacy: 28%
[3]
  Lowest effective concentration for glucose utilization ≥140% of control: >300 µM
Mus musculus [4]
  Efficacy: 14%
Mus musculus [5]
  Efficacy: -11%
Mus musculus [6]
  Efficacy: 9%

## O=C1CC[C@]2(c3ccc(Oc4ccccc4)cc3)OCCN12
Mus musculus [1]
  Efficacy: -4%
Mus musculus [2]
  Efficacy: -8%
[3]
  Lowest effective concentration for glucose utilization ≥140% of control: 300 µM
Mus musculus [4]
  Efficacy: 11%
Mus musculus [5]
  Efficacy: -3%
Mus musculus [6]
  Efficacy: -1%

## O=C(c1ccccc1)N1C[C@H](COc2ccc(Cl)cc2)O[C@@H]1c1ccc(Cl)c(Cl)c1
[3]
  Lowest effective concentration for glucose utilization ≥140% of control: 300 µM

## O=C1CCC[C@]2(c3ccccc3)O[C@@H](COc3ccc(Cl)cc3)CN12
[3]
  Lowest effective concentration for glucose utilization ≥140% of control: >300 µM

## CS(=O)(=O)N1C[C@@H](COc2ccc(Cl)cc2)O[C@@H]1c1ccc(Cl)cc1
Mus musculus [1]
  Efficacy: 22%
Mus musculus [2]
  Efficacy: -10%
[3]
  Lowest effective concentration for glucose utilization ≥140% of control: 30 µM
Mus musculus [4]
  Efficacy: 18%
Mus musculus [5]
  Efficacy: 11%
Mus musculus [6]
  Efficacy: 55%

## COc1ccc([C@H]2O[C@H](COc3ccc(Cl)cc3)CN2C(C)=O)cc1
[3]
  Lowest effective concentration for glucose utilization ≥140% of control: >300 µM

## CC1(C)C[C@]2(c3ccc(Cl)cc3)O[C@H](COc3ccc(Cl)cc3)CN2C1=O
[3]
  Lowest effective concentration for glucose utilization ≥140% of control: 30 µM

## CC1(C)C[C@]2(c3ccc(Cl)cc3)O[C@@H](COc3ccc(Cl)cc3)CN2C1=O
[3]
  Lowest effective concentration for glucose utilization ≥140% of control: 100 µM

## COC(=O)N1C[C@@H](COc2ccc(Cl)cc2)O[C@@H]1c1ccc(Cl)c(Cl)c1
[3]
  Lowest effective concentration for glucose utilization ≥140% of control: 300 µM

## O=C1CC[C@]2(c3ccc(Cl)cc3)O[C@H](CNc3ccc(Cl)cc3)CN12
[3]
  Lowest effective concentration for glucose utilization ≥140% of control: >300 µM

## OCc1cc(-c2ccc(Cl)cc2Cl)no1
[3]
  Lowest effective concentration for glucose utilization ≥140% of control: 300 µM

## O=C1CC[C@]2(c3ccccc3)OC[C@H](O)CN12
[3]
  Lowest effective concentration for glucose utilization ≥140% of control: >300 µM

## O=C1CC[C@]2(c3c[nH]c4ccccc34)O[C@H](COc3ccc(Cl)cc3)CN12
[3]
  Lowest effective concentration for glucose utilization ≥140% of control: >300 µM

## CC(=O)N1C[C@H](COc2ccc(Cl)cc2)S[C@@H]1c1ccc(Cl)cc1
[3]
  Lowest effective concentration for glucose utilization ≥140% of control: 30 µM

## CC(C)C(=O)N1C[C@@H](COc2ccc(Cl)cc2)O[C@@H]1c1ccc(Cl)c(Cl)c1
[3]
  Lowest effective concentration for glucose utilization ≥140% of control: 30 µM

## COC(=O)COC[C@@H]1CN2C(=O)CC[C@]2(c2ccc(Cl)cc2)O1
[3]
  Lowest effective concentration for glucose utilization ≥140% of control: >300 µM
